# Results from ChEMBL document CHEMBL1131165, “Inhibitors of acyl-CoA:cholesterol O-acyltransferase. 3. Discovery of a novel series of N-alkyl-N-[(fluorophenoxy)benzyl]-N'-arylureas with weak toxicological effects on adrenal glands” (J Med Chem, 1998).
# Calls of active or inactive are those of the source. No cut-off for these calls is given here.
# Assays:
# Rattus norvegicus [1] = test: In vivo hypocholesterolemic activity in cholesterol-fed rats by oral administration in a cholesterol enriched diet; type: functional
# Procedure, shortened: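 Rats were fed a cholesterol-enriched diet, and compound was given orally as an admixture in that diet. Read-out is plasma total cholesterol against control, expressed as ED50 (the dose reducing it by 50%) or as percent reduction at the stated dose. Significance was tested by unpaired, two-tailed Student's t-test.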
# Rattus norvegicus [2] = test: Percent reduction in cholesterol levels in rats at 0.01 mg/kg; type: functional
# Procedure, shortened: (§1)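 In cholesterol-fed rats, compound was given orally either as a dietary admixture or by gavage in PEG400. Read-out is the percent reduction of plasma total cholesterol versus control at the dose indicated. Significance was assessed by unpaired, two-tailed Student's t-test.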
# [3] = In vitro inhibitory activity against acetylated LDL-induced accumulation of cholesteryl esters in mouse peritoneal macrophages at <10 nM concentration; type: functional
# Procedure, shortened: (§2)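 Mouse peritoneal macrophages were exposed to acetylated LDL, which induces accumulation of cholesteryl esters. Read-out is the IC50 (nM) for inhibiting that accumulation. Values given in parentheses are percent inhibition at the concentration indicated.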
# O-acyltransferase [4] = target: T1, O-acyltransferase (Oryctolagus cuniculus, UniProt G1SFD9); test: In vitro inhibition of acyl coenzyme A:cholesterol acyltransferase (ACAT) from rabbit intestinal microsomes
# Procedure, shortened: (§3)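 Enzyme source is microsomes from rabbit intestine. Read-out is the concentration giving 50% inhibition of ACAT activity (IC50, nM). Some IC50 values were estimated relative to the IC50 of a reference inhibitor tested on the same enzyme batch.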
# [5] = In vitro inhibitory activity against acetylated LDL-induced accumulation of cholesteryl esters in mouse peritoneal macrophages; type: functional; procedure, shortened: as §2
# Rattus norvegicus [6] = test: In vivo hypocholesterolemic activity in cholesterol-fed rats by oral administration by gavage in PEG400 as a vehicle; type: functional
# Procedure, shortened: (§4)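 Cholesterol-fed rats were dosed orally by gavage with PEG400 as vehicle. Plasma total cholesterol was compared with control and reported as ED50 (the dose reducing it by 50%) or as percent reduction at the dose given. Significance was tested by unpaired two-tailed Student's t-test.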
# [7] = Adrenal toxicity in rabbits at 5 mg/kg i.v., expressed as drug-induced necrosis; + indicates necrosis observed; type: organism-based, Oryctolagus cuniculus; parameters: dose 5 mg/kg, route intravenous; settings: rabbit, in vivo, iv
# Procedure, shortened: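 Rabbits (n = 2) given a single 5 mg/kg iv dose as a solution in PEG400. Adrenal glands were examined for drug-induced necrosis of zona fasciculata cortical cells at 24 h after dosing. Each result is scored against controls as observed (+) or not observed (-).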
# Rattus norvegicus [8] = test: Percent reduction in cholesterol levels in rats at >0.1 mg/kg; type: functional; procedure, shortened: as §1
# Rattus norvegicus [9] = test: Percent reduction in cholesterol levels in rats at <0.1 mg/kg; type: functional; procedure, shortened: as §1
# Rattus norvegicus [10] = test: Percent reduction in cholesterol levels in rats at >1 mg/kg; type: functional; procedure, shortened: as §1
# Rattus norvegicus [11] = test: Percent reduction in cholesterol levels in rats at <0.1 mg/kg; inactive; type: functional, organism-based; settings: in the assay text read “>0.1 mg/kg” for “<0.1 mg/kg”; procedure, shortened: as §1
# Rattus norvegicus [12] = test: Percent reduction in cholesterol levels in rats at <0.01 mg/kg; type: functional; procedure, shortened: as §1
# Rattus norvegicus [13] = test: Percent reduction in cholesterol levels in rats at 0.032 mg/kg; type: functional; procedure, shortened: as §1
# Rattus norvegicus [14] = test: Percent reduction in cholesterol levels in rats at >0.1 mg/kg; inactive; type: functional, organism-based; procedure, shortened: as §1
# Rattus norvegicus [15] = test: Percent reduction in cholesterol levels in rats at <1 mg/kg; type: functional; procedure, shortened: as §1
# O-acyltransferase [16] = target: T1, O-acyltransferase; test: In vitro inhibitory activity against Acyl coenzyme A:cholesterol acyltransferase from rabbit intestinal microsomes; type: functional; procedure, shortened: as §3
# Rattus norvegicus [17] = test: In vivo hypocholesterolemic activity in cholesterol-fed rats by oral administration of compound by gavage in PEG400 as a vehicle; inactive at >1; type: functional, organism-based; procedure, shortened: as §4
# T1 sequence (G1SFD9 1-524): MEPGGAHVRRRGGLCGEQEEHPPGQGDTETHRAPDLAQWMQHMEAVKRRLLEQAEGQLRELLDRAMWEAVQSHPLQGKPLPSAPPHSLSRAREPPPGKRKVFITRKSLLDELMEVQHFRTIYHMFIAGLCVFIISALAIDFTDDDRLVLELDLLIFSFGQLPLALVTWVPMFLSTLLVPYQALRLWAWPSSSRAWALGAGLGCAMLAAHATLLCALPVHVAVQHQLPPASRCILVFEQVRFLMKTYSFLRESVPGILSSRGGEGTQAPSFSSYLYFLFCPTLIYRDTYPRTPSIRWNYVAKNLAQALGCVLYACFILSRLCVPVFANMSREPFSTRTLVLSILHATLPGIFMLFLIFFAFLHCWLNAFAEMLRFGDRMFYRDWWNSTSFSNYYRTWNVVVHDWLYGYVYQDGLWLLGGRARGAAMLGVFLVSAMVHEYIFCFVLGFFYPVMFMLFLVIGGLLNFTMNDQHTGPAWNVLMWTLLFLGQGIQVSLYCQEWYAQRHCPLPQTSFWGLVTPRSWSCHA
compound,measurement,setting,value
CSc1cc(C)nc(SC)c1NC(=O)N(Cc1ccc(Oc2ccc(F)cc2)cc1)C1CCCCC1,ED50,Rattus norvegicus [1],< 0.01 mg/kg
same,Reduction,Rattus norvegicus [2],63%
same,Inhibition,[3],61%
same,IC50,O-acyltransferase [4],23 nM
same,IC50,[5],< 10 nM
CSc1cc(C)nc(SC)c1NC(=O)N(Cc1ccc(Oc2ccc(Br)cc2)cc1)C1CCCCCC1,ED50,Rattus norvegicus [1],0.02 mg/kg
same,Inhibition,[3],75%
same,IC50,O-acyltransferase [4],28 nM
same,IC50,[5],< 10 nM
COc1cc(C)nc(OC)c1NC(=O)N(Cc1ccc(Oc2ccc(F)cc2)cc1)C1CCCCCC1,ED50,Rattus norvegicus [1],0.032 mg/kg
same,IC50,O-acyltransferase [4],33 nM
same,ED50,Rattus norvegicus [6],4.5 mg/kg
same,IC50,[5],350 nM
CSc1cc(C)nc(Cl)c1NC(=O)N(Cc1ccc(Oc2ccc(F)cc2)cc1)C1CCCCCC1,ED50,Rattus norvegicus [1],0.022 mg/kg
same,Toxicity,[7],necrosis observed
same,IC50,O-acyltransferase [4],46 nM
same,ED50,Rattus norvegicus [6],0.17 mg/kg
same,IC50,[5],47 nM
COc1ccc(CN(Cc2ccc(Oc3ccc(F)cc3)cc2)C(=O)Nc2c(SC)cc(C)nc2SC)cc1,ED50,Rattus norvegicus [1],> 0.1 mg/kg
same,IC50,O-acyltransferase [4],29 nM
same,Reduction,Rattus norvegicus [8],24%
Cc1ccc(NC(=O)N(Cc2ccc(Oc3ccc(F)cc3)cc2)C2CCCCCC2)c(Cl)n1,ED50,Rattus norvegicus [1],> 0.1 mg/kg
same,IC50,O-acyltransferase [4],19 nM
CSc1nc(C)cc(Cl)c1NC(=O)N(Cc1ccc(Oc2ccc(F)cc2)cc1)C1CCCCCC1,ED50,Rattus norvegicus [1],< 0.1 mg/kg
same,IC50,O-acyltransferase [4],12 nM
same,Reduction,Rattus norvegicus [9],77%
same,ED50,Rattus norvegicus [6],> 1 mg/kg
same,Reduction,Rattus norvegicus [10],48%
same,IC50,[5],350 nM
CSc1cc(C)nc(SC)c1NC(=O)N(Cc1ccc(Oc2ccc(F)cc2)cc1)C1CCCCCC1,ED50,Rattus norvegicus [1],0.034 mg/kg
same,Toxicity,[7],necrosis observed
same,ED50,Rattus norvegicus [6],0.11 mg/kg
same,IC50,[5],48 nM
CSc1cc(C)nc(SC)c1NC(=O)N(Cc1ccccc1)Cc1ccc(Oc2ccc(Br)cc2)cc1,ED50,Rattus norvegicus [1],0.011 mg/kg
same,IC50,O-acyltransferase [4],10 nM
same,Reduction,Rattus norvegicus [9],54%
same,ED50,Rattus norvegicus [6],< 0.1 mg/kg
same,IC50,[5],14 nM
CSc1cc(C)nc(S(C)(=O)=O)c1NC(=O)N(Cc1ccc(Oc2ccc(F)cc2)cc1)C1CCCCCC1,ED50,Rattus norvegicus [1],> 0.1 mg/kg
same,Reduction,Rattus norvegicus [11],inactive
same,IC50,O-acyltransferase [4],78 nM
same,IC50,[5],15 nM
Cc1cc(S(C)(=O)=O)c(NC(=O)N(Cc2ccc(Oc3ccc(F)cc3)cc2)C2CCCCCC2)c(Cl)n1,ED50,Rattus norvegicus [1],> 0.1 mg/kg
same,IC50,O-acyltransferase [4],30 nM
same,ED50,Rattus norvegicus [6],> 1 mg/kg
same,Reduction,Rattus norvegicus [8],46%
same,Reduction,Rattus norvegicus [10],34%
same,IC50,[5],350 nM
CSc1cc(C)nc(SC)c1NC(=O)N(Cc1ccccc1)Cc1ccc(Oc2ccc(F)cc2)cc1,ED50,Rattus norvegicus [1],< 0.01 mg/kg
same,Inhibition,[3],77%
same,IC50,O-acyltransferase [4],9.1 nM
same,IC50,[5],< 10 nM
same,Reduction,Rattus norvegicus [12],58%
CSc1cc(C)nc(SC)c1NC(=O)N(Cc1ccc(Oc2ccc(F)cc2)cc1)[C@H](C)c1ccccc1,ED50,Rattus norvegicus [1],0.095 mg/kg
same,IC50,O-acyltransferase [4],19 nM
same,ED50,Rattus norvegicus [6],4.6 mg/kg
same,IC50,[5],110 nM
CSc1cc(C)nc(SC)c1NC(=O)N(Cc1cccc(Oc2ccc(F)cc2)c1)C1CCCCCC1,ED50,Rattus norvegicus [1],< 0.1 mg/kg
same,IC50,O-acyltransferase [4],73 nM
same,IC50,[5],2.9 nM
CSc1cc(C)nc(SC)c1NC(=O)N(Cc1ccc(Oc2ccc(F)cc2)cc1)C1CCOCC1,ED50,Rattus norvegicus [1],< 0.1 mg/kg
same,IC50,O-acyltransferase [4],46 nM
same,Reduction,Rattus norvegicus [9],58%
COc1nc(C)cc(SC)c1NC(=O)N(Cc1ccc(Oc2ccc(F)cc2)cc1)C1CCCCCC1,ED50,Rattus norvegicus [1],< 0.032 mg/kg
same,IC50,O-acyltransferase [4],29 nM
same,ED50,Rattus norvegicus [6],1.4 mg/kg
same,Reduction,Rattus norvegicus [13],62%
same,IC50,[5],13 nM
CSc1cc(C)nc(SC)c1NC(=O)N(Cc1ccc(Oc2ccc(F)cc2)cc1)[C@@H](C)c1ccccc1,ED50,Rattus norvegicus [1],> 0.1 mg/kg
same,IC50,O-acyltransferase [4],19 nM
same,IC50,[5],260 nM
same,Reduction,Rattus norvegicus [14],inactive
CCOCCN(Cc1ccc(Oc2ccc(F)cc2)cc1)C(=O)Nc1c(SC)cc(C)nc1SC,ED50,Rattus norvegicus [1],> 0.1 mg/kg
same,IC50,O-acyltransferase [4],24 nM
same,Reduction,Rattus norvegicus [8],26%
CSc1cc(C)nc(SC)c1NC(=O)N(CCCc1ccccc1)Cc1ccc(Oc2ccc(F)cc2)cc1,ED50,Rattus norvegicus [1],0.025 mg/kg
same,IC50,O-acyltransferase [4],28 nM
same,IC50,[5],40 nM
COc1nc(C)ccc1NC(=O)N(Cc1ccc(Oc2ccc(F)cc2)cc1)C1CCCCCC1,ED50,Rattus norvegicus [1],> 0.1 mg/kg
same,IC50,O-acyltransferase [4],39 nM
same,Reduction,Rattus norvegicus [14],inactive
CSc1cc(C)nc(SC)c1NC(=O)N(Cc1ccccc1)Cc1cccc(-c2cc[nH]n2)c1,IC50,[5],350 nM
CSc1cc(C)nc(C)c1NC(=O)N(Cc1ccc(Oc2ccc(F)cc2)cc1)C1CCCCCC1,Reduction,Rattus norvegicus [15],72%
same,IC50,O-acyltransferase [4],90 nM
same,ED50,Rattus norvegicus [6],< 1 mg/kg
same,IC50,[5],35 nM
Cc1cc(S(C)(=O)=O)c(NC(=O)N(Cc2ccc(Oc3ccc(F)cc3)cc2)C2CCCCCC2)c(S(C)(=O)=O)n1,ED50,Rattus norvegicus [1],0.068 mg/kg
same,IC50,O-acyltransferase [4],45 nM
same,ED50,Rattus norvegicus [6],0.63 mg/kg
same,IC50,[5],215 nM
CSc1cc(C)nc(SC)c1NC(=O)N(CCc1ccccc1)Cc1ccc(Oc2ccc(F)cc2)cc1,ED50,Rattus norvegicus [1],0.016 mg/kg
same,IC50,O-acyltransferase [4],16 nM
same,ED50,Rattus norvegicus [6],2.7 mg/kg
same,IC50,[5],6.1 nM
O=C(Nc1c(F)cc(F)cc1F)N(Cc1ccccc1)Cc1cccc(-c2cc[nH]n2)c1,IC50,[5],7400 nM
CSc1cc(C)nc(SC)c1NC(=O)N(Cc1ccc(Oc2ccc(F)cc2)cc1)Cc1c(C)cccc1C,IC50,O-acyltransferase [16],26 nM
same,IC50,[5],21 nM
Cc1cc(Cl)c(NC(=O)N(Cc2ccc(Oc3ccc(F)cc3)cc2)C2CCCCCC2)c(Cl)n1,ED50,Rattus norvegicus [1],> 0.1 mg/kg
same,IC50,O-acyltransferase [4],14 nM
same,Reduction,Rattus norvegicus [8],38%
CSc1cc(C)nc(SC)c1NC(=O)N(Cc1ccc(Oc2ccc(F)cc2)cc1)C(C)(C)c1ccccc1,IC50,O-acyltransferase [4],24 nM
same,ED50,Rattus norvegicus [17],inactive
same,IC50,[5],52 nM
Cc1cc(C)c(NC(=O)N(Cc2ccc(Oc3ccc(F)cc3)cc2)C2CCCCCC2)c(C)c1,ED50,Rattus norvegicus [1],0.045 mg/kg
same,IC50,O-acyltransferase [4],25 nM
same,ED50,Rattus norvegicus [6],5.3 mg/kg
same,IC50,[5],80 nM
CSc1nc(C)nc(SC)c1NC(=O)N(Cc1ccc(Oc2ccc(F)cc2)cc1)C1CCCCCC1,ED50,Rattus norvegicus [1],0.069 mg/kg
same,Toxicity,[7],necrosis observed
same,IC50,O-acyltransferase [4],56 nM
same,ED50,Rattus norvegicus [6],0.45 mg/kg
same,IC50,[5],20 nM
Cc1cc(C)c(NC(=O)N(Cc2ccc(Oc3ccc(F)cc3)cc2)C2CCCCCC2)c(C)n1,ED50,Rattus norvegicus [1],0.044 mg/kg
same,IC50,O-acyltransferase [4],62 nM
same,ED50,Rattus norvegicus [6],0.77 mg/kg
same,IC50,[5],240 nM
